In ChEMBL document CHEMBL4376835, “Discovery of Nonpungent Transient Receptor Potential Vanilloid 1 (TRPV1) Agonist as Strong Topical Analgesic” (J Med Chem, 2020):
Activity calls are given as the source filed them.

Assays:
[1] = tested on: Rattus norvegicus; assay: Analgesic activity in ip dosed L5/L6 spinal nerve ligation-induced neuropathic pain Sprague-Dawley rat model assessed as increase in paw withdrawal threshold in response to von frey filament compound administered at day 14 after ligation and measured up to 1.5 hrs after drug dosing by up and down method; format: functional
Outline: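 Rat spinal nerve ligation model of neuropathic pain. Compound was given i.p. at 1, 2, 5 or 10 mg/kg; a gabapentin 65 mg/kg i.p. arm and a saline i.p. arm were run alongside. Von Frey withdrawal thresholds were taken pre-surgery and on days 1, 7 and 14, then at 0.5, 1 and 1.5 h post-dose. Mean±SEM, n=7-8.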

[2] = tested on: Mus musculus; assay: Analgesic activity in ip dosed formalin-induced nociception ICR mouse model assessed as reduction in pain behaviour by measuring less licking of formalin injected hind paw pretreated with compound 30 mins prior to formalin induction by formalin test; format: functional
Outline: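 Mice were dosed i.p. with 0.1–10 mg/kg, with vehicle and gabapentin (50, 100 mg/kg i.p.) arms. 2% formalin was injected into the dorsal hindpaw, and paw-licking time was recorded for the first phase (5 min) and the second phase (20–30 min). ED50 was taken from the dose–response. Mean±SEM, n=8.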

[3] = target: Transient receptor potential cation channel subfamily M member 8 (Mus musculus) (UniProt Q8R4D5); assay: Agonist activity at mouse TRPM8 expressed in HEK293 cells assessed as increase in calcium influx at 1 uM incubated for 1 min by Fluo-4-AM dye based FLIPR assay; format: cell-based
[4] = target: Transient receptor potential cation channel subfamily A member 1 (Mus musculus) (UniProt Q8BLA8); assay: Agonist activity at mouse TRPA1 expressed in HEK293 cells assessed as increase in calcium influx at 1 uM incubated for 1 min by Fluo-4-AM dye based FLIPR assay; format: cell-based
Outline: (§1)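 Intracellular calcium influx read by FLIPR in cells individually transfected with TRPV1, hTRPA1, mTRPA1, mTRPV3 or mTRPM8. Each transfected line was also challenged with its own reference TRP-family agonist as a responsiveness check.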

[5] = target: Transient receptor potential cation channel subfamily A member 1 (Homo sapiens) (UniProt O75762); assay: Agonist activity at human TRPA1 expressed in HEK293 cells assessed as increase in calcium influx at 100 uM incubated for 1 min by Fluo-4-AM dye based FLIPR assay; format: cell-based; outline: as §1
[6] = Drug uptake in porcine skin assessed as dermal accumulation applied topically as carbopol-gel with 1% formulation measured for 8 hrs by Franz diffusion cell based in vitro transdermal delivery test; format: ADME, tissue-based, Sus scrofa, Zone of skin; details: pig
[7] = Toxicity in ip dosed ICR mouse administered as single dose; format: organism-based; details: in vivo
[8] = Toxicity in ICR mouse assessed as ear edema administered topically and measured after 30 mins; details: in vivo, topical_or_ocular, 0.5 h
Outline: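 Ear swelling test: a solution of the agent was applied to mouse ears, and ear punch biopsies were collected 30 min later and weighed.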

[9] = Toxicity in po dosed ICR mouse administered as single dose; format: organism-based; details: in vivo
[10] = Systemic drug absorption in porcine skin assessed as drug accumulation in acceptor Franz cell applied topically as carbopol-gel with 1% formulation measured for 8 hrs by Franz diffusion cell based in vitro transdermal delivery test; format: ADME, tissue-based, Sus scrofa, Zone of skin; details: pig
[11] = Toxicity in ICR mouse assessed as skin irritation by measuring ear scratching administered topically and measured for 30 mins; details: in vivo, topical_or_ocular, 0.5 h
Outline: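 Ear scratching test: a solution of the agent was applied to mouse ears, and scratching movements were counted over the following 30 min.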

[12] = tested on: Mus musculus; assay: Induction of hypothermia in ICR mouse assessed as decrease in body temperature at 3 mg/kg, ip measured after 30 mins; format: functional, organism-based
[13] = target: T1, Transient receptor potential cation channel subfamily V member 3 (Mus musculus) (UniProt Q8K424); assay: Agonist activity at mouse TRPV3 expressed in HEK293 cells assessed as increase in calcium influx at 10 uM incubated for 1 min by Fluo-4-AM dye based FLIPR assay; format: cell-based
T1 sequence (whole entry): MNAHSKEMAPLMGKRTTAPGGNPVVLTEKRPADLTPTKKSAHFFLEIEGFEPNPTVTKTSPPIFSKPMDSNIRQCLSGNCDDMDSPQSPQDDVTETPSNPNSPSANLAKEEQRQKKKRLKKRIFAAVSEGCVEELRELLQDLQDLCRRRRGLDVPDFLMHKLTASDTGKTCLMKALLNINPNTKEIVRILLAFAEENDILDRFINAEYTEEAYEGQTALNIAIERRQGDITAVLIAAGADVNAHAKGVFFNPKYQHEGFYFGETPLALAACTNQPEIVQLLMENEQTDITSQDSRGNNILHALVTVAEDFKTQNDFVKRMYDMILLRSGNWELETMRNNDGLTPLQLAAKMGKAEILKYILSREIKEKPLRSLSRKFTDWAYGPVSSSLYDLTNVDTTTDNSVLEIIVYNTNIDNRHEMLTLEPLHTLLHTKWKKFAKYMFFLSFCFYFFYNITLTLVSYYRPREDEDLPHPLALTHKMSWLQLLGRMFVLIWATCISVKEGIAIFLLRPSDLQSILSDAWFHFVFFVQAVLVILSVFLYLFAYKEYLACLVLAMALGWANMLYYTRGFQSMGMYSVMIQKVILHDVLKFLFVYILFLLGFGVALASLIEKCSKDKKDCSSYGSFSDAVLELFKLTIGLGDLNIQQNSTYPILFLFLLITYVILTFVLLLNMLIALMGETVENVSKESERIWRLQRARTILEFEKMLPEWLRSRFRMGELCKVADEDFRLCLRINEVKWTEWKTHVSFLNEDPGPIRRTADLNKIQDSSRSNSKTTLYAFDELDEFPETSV

Transient receptor potential cation channel subfamily M member 8 (Mus musculus), sequence (Q8R4D5 whole entry): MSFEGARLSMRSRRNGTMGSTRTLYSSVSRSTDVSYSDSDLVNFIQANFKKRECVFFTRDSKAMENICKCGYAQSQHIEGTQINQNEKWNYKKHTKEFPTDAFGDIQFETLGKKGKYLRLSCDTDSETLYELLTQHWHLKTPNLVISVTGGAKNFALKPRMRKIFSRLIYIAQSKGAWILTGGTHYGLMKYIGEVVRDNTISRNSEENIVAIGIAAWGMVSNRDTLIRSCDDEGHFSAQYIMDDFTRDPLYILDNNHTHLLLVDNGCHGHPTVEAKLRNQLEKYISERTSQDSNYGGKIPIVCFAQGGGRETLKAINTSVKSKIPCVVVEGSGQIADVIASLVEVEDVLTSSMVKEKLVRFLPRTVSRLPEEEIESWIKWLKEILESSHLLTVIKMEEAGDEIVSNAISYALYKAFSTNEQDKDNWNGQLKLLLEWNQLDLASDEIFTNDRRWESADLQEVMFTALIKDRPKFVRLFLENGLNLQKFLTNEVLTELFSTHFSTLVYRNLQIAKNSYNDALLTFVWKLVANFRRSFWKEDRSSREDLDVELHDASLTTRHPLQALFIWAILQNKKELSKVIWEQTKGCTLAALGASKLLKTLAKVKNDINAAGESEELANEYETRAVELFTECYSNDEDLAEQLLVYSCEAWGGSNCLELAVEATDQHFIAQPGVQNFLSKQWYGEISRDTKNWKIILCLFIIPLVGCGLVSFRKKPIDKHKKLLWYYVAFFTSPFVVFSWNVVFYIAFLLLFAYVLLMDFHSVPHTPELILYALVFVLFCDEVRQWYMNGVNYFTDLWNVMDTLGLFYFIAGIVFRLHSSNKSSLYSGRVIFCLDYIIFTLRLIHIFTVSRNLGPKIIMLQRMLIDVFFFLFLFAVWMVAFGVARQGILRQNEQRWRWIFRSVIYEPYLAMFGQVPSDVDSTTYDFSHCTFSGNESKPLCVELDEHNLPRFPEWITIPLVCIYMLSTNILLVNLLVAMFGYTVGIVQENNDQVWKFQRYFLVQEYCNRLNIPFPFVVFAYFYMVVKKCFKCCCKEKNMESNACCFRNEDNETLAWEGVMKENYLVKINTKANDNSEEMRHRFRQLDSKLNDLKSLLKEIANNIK
Transient receptor potential cation channel subfamily A member 1 (Homo sapiens), sequence (O75762 whole entry, the tested form may be a part): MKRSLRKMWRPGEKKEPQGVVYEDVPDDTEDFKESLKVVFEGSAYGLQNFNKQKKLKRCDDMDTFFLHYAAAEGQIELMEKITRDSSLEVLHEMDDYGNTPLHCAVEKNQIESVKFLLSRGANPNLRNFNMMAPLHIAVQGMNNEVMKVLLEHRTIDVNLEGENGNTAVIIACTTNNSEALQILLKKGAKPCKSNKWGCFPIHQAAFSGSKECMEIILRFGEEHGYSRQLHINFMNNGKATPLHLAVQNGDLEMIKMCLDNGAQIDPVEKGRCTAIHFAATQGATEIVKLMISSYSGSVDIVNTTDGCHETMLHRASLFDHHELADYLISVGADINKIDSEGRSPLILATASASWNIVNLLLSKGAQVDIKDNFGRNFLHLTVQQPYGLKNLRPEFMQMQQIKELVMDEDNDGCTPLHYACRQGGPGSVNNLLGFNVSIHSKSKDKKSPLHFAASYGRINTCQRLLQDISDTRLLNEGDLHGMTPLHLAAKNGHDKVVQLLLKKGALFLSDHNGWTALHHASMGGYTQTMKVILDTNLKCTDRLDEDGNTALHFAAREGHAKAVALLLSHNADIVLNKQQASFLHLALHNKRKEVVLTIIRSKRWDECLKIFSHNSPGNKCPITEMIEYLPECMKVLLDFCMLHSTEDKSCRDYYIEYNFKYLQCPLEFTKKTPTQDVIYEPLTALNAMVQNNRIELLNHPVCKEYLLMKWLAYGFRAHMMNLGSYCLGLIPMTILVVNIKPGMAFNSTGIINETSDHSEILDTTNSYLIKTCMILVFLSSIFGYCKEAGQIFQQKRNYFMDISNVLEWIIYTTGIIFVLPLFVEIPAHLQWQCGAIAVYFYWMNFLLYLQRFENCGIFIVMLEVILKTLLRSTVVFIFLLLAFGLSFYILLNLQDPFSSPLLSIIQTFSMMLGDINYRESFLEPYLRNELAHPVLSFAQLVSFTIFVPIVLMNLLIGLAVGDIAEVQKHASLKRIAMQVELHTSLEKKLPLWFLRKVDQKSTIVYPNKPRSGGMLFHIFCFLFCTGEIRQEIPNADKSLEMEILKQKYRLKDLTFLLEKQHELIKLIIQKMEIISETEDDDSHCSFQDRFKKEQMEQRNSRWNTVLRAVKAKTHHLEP
Transient receptor potential cation channel subfamily A member 1 (Mus musculus), sequence (Q8BLA8 whole entry): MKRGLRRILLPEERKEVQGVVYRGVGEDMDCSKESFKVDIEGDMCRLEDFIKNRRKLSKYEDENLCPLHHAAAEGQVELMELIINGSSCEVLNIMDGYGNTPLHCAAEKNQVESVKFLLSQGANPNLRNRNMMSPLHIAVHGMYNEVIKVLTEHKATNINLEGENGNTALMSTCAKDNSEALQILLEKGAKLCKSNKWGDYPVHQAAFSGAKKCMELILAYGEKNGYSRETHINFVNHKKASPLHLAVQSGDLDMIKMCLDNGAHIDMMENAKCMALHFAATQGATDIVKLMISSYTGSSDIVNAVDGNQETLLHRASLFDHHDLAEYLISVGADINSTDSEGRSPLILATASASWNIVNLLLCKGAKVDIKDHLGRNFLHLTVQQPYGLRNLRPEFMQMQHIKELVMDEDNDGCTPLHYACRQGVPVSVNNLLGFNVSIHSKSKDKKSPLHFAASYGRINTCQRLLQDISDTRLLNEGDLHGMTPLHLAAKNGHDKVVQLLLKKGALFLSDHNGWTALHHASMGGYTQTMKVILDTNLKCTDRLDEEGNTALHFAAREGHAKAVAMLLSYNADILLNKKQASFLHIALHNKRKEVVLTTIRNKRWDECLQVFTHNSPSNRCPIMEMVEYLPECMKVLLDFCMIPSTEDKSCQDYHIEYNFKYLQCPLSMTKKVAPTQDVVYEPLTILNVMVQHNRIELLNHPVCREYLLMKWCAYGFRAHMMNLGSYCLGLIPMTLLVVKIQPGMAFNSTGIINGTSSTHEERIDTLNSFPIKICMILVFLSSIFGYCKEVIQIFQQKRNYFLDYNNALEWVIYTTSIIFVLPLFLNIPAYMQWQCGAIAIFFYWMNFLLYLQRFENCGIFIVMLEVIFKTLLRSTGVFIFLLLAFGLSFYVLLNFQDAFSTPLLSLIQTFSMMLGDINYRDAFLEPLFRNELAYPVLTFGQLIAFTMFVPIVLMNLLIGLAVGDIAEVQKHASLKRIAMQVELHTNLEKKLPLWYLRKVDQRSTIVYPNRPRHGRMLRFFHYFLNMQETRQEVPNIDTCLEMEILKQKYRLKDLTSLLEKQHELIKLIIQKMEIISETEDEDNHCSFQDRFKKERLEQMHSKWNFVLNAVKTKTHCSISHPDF

SMILES: NCC1(CC(=O)O)CCCCC1 [GABAPENTIN]
- ED50 [1]: ≥ 30 mg/kg
- ED50 [2]: ≥ 40 mg/kg

SMILES: CC1CCC(C(C)C)C(O)C1 (stereo not drawn)
- Activity [3]: Active

SMILES: O=C/C=C/c1ccccc1
- Activity [4]: Active
- Activity [5]: Active

SMILES: COc1cc(CNC(=O)CCCC/C=C/C(C)C)ccc1O [CAPSAICIN]
- Drug uptake [6]: Active
- LD50 [7]: 7.5 mg/kg
- Activity [8]: Toxic
- LD50 [9]: 119 mg/kg
- Drug absorption [10]: Active
- Activity [11]: Toxic
- Activity [12]: Active

SMILES: CC12CCC(CC1=O)C2(C)C (stereo not drawn)
- Activity [13]: Active
